Screening data (PubChem BioAssay)
MT1-MMP act inh: inhibitors of human MT1-MMP activation. P50281. HT1080 RFP-PRO-GFP cells, GFP/RFP ratio fluorescence, overnight; percent of plate control window, DMSO zero. GFP/RFP ratio change, % at 20 µM. actives 0.061% (n = 360,000). AID 651647;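 active means GFP/RFP ratio change of at least 30% with cell ATP level not reduced by more than half and red fluorescence within 50% of control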
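system = RFP-PRO-GFP reporter HT1080 cells | dosing = 20 µM single dose, 1% DMSO | timing = overnight cell settling, then overnight compound exposure, 37 °C, 5% CO2 | read-out basis = GFP/RFP fluorescence ratio | controls = DMSO and RFP-L50D-GFP cell wells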
SKN-1 block: blocks SKN-1 activity in C. elegans; actives 0.49% (n = 360,000); inhibition, % at 21.8 µM; C. elegans VP596 Pgst-4::GFP/RFP ratio, acrylamide-induced, 24 h;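 active means interference check ratio from 0.5 to 1.5 plus GFP to RFP signal ratio inhibition reaching or exceeding a fixed threshold, cut at about 30% in these data, passing the limit was not always enough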
DAGLB inhibitor: blocks human DAGLB lipase activity. HEK293T DAGLB membrane lysate, EnzChek fluorogenic substrate. inhibition, % at 5.17 µM. actives 0.059% (n = 340,000). AID 504411. Q8NCG7; in the data active means inhibition above about 34%;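 further: 0% = enzyme with vehicle and 100% = wells lacking enzyme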
Tn7 DDE FP: inhibitors of Tn7 peptide binding to human fibrin DD(E); FP displacement of FITC-Tn7 peptide from fibrin DD(E); 0% = median of compound wells per plate; actives 0.13% (n = 370,000); P02675; inhibition, % at 8.3 µM;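 active means inhibition above the mean of compounds falling within the control limits plus 3 SD of them, cut at about 14% in these data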;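 further: 0% = plate median of compound wells and 100% = 10 µM Aha-Tn7 peptide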
Target sequence (P02675 whole entry, looked up): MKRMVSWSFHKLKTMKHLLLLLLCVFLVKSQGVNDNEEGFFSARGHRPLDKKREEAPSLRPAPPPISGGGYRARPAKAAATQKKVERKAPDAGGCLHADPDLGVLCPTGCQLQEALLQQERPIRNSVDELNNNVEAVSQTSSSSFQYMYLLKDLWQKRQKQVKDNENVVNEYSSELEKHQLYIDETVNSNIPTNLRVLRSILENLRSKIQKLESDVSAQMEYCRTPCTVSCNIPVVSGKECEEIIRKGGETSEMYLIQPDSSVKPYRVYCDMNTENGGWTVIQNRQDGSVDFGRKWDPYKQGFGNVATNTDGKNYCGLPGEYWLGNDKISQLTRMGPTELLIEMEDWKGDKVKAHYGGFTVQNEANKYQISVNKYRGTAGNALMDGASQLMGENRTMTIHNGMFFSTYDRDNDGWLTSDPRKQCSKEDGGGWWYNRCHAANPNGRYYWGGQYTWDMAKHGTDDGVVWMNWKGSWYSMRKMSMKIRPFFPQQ
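Assay system: Fibrin-DD(E) protein isolated from polymerized human fibrin clots; read-out basis: percent inhibition; medium: Tris/NaCl/CaCl2 buffer, pH 7.8; signal: FP measurement; incubation: 10 min plus 3 h, room temperature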
Tn6 DDE FP: DD(E)-Tn6 binding inhibition, primary FP screen; AID 720509; inhibition, % at 8.3 µM; Fibrin DD(E) TRITC-Tn6 fluorescence polarization displacement; actives 0.21% (n = 370,000);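 active means inhibition above a per-campaign cutoff: mean of compounds within control limits plus 3 SD, cut at about 15% in these data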;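 further: 0% = median of all compound wells on the plate and 100% = blocking peptide control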
PolyA inhibitor: blocks polyadenylation in yeast reporter cells | S. cerevisiae SKY197-pL101 polyadenylation reporter, beta-gal luminescence; efflux-impaired pdr1/pdr3 knockout yeast; score 100 = 6 SD above DMSO | activity score, % at 12 µM | actives 0.02% (n = 300,000) | AID 1875;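 active means lowest replicate activity score at least 50, where 100 means six control SD above control mean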;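 further: yeast exposed to compound for 9 h at 30 °C; higher score means more reporter readthrough which indicates perturbed polyadenylation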
* hit, by the source's call; . = not tested or not shown. A selection: hits, their analogues and other compounds. The true share with any hit is near 0.9%.

SMILES	MT1-MMP act inh	SKN-1 block	DAGLB inhibitor	Tn7 DDE FP	Tn6 DDE FP	PolyA inhibitor
Brc1ccc(-c2nnc(-c3ccccc3Br)o2)cc1	0	65*	-22	-9	2	-24
COC(=O)[C@]12C[C@H](CC(=O)N3CCCC3)C(=O)N(CCc3ccc(OC)c(OC)c3)C1=C[C@H](C(C)(C)C)O[C@@H]2C	.	.	.	7	7	.
COC(=O)c1c(-c2ccccc2)noc1-c1ccccc1	-3	45*	.	-1	-6	-35
O=C(O)c1cnc2ccccc2n1	-4	37*	0	-2	-9	0
CCC[C@H]1[C@@H](N)CC[C@@]23CCCN2C(=O)CCC[C@@H]13	.	.	.	-10	4	.
CN(C)c1ccc(N=Nc2nccs2)cc1	35	56*	34	-3	0	.
CCCCN1/C(=C/c2ccc3ccccc3[n+]2CC)Sc2ccccc21	-151	36*	.	.	.	-11
N#C/C(=N/Nc1ccc(OC(F)(F)F)cc1)C(N)=S	-28	54*	11	8	4	-5
O=c1cc(-c2ccccc2)oc2ccc3ccccc3c12	-4	36*	-23	-3	8	.
O=C(c1ccc(-c2cccc(C(F)(F)F)c2)o1)N1CCOCC1	1	45*	-4	-7	-7	1
CN(C)c1nc(SCc2ccccc2Cl)nc2c1CCCC2	-3	31*	-7	.	.	-6
CC(=O)C1=C(C)OC(N)=C(C#N)C1c1ccco1 (centres undefined)	-15	37*	-2	-1	-6	1
CCCCOCCCNC(=O)C[C@H]1C[C@@]2(C(=O)OC)C(=C[C@H](COCc3ccccc3)O[C@@H]2C)N(Cc2ccco2)C1=O	.	.	.	-4	3	.
O=C1/C(=C/c2ccco2)CCc2ccccc21	-4	65*	-12	-4	-8	-6
C=C(C)CSc1nc2sc(C)c(C)c2c(=O)n1C	.	.	.	3	10	.
O=[N+]([O-])c1cccc(-c2c(-c3ccccc3)ncc3cc(F)ccc23)c1	-1	37*	-3	5	-4	.
OCCN(CCO)c1ccc(C(c2ccccc2Cl)c2ccc(N(CCO)CCO)cc2Cl)c(Cl)c1	5	36*	4	.	.	15
Cc1ccc(CNC(=O)c2ccc(S(=O)(=O)N3CCCCC3)cc2)cc1	-2	-1	1	-6	-4	.
C[C@H]1[C@@H](OC(=O)NC2CCCCC2)CC[C@@]23CCCN2C(=O)CCC[C@@H]13	.	.	.	-11	3	.
CC(C)OCCCn1c(=S)[nH]c2cc3c(cc2c1=O)OCO3	1	39*	0	4	4	-5
CSc1cccc(NC(=O)c2cccc3cccnc23)c1	-3	65*	-3	2	-5	4
CN=C1S/C(=C/c2cc(C)n(-c3cc(C)ccc3OC)c2C)C(=O)N1C	.	.	.	5	-1	.
Nc1cccc(N2C(=O)c3cccc4c(N)ccc(c34)C2=O)c1	-70	-22	-41	30*	1	15
Cc1ccccc1OCc1nc2ccc(S(=O)(=O)N3CCOCC3)cc2[nH]1	3	1	0	-7	-4	.
Brc1ccc(CSc2nnc(-c3cccnc3)o2)cc1	-2	43*	0	-9	-6	-8
SMILES	MT1-MMP act inh	SKN-1 block	DAGLB inhibitor	Tn7 DDE FP	Tn6 DDE FP	PolyA inhibitor
O=C(OCC#CCSc1nnc(-c2cccc3ccccc23)o1)c1ccc(OC(F)F)cc1	.	.	.	0	3	.
Cc1ccc(NC(=O)c2cc(-c3ccco3)on2)cc1C	-6	36*	-9	-2	6	11
CCn1c(CSc2nnc3ccccn23)nc2cc(C(=O)O)ccc21	42*	65	2	-3	20*	-4
CC1=C(C(=O)OCC2CCCO2)C(c2cccc(C(F)(F)F)c2)C2=C(CC(c3ccco3)CC2=O)N1 (centres undefined)	-13	-6	1	5	-3	13
CCCCNC(=S)NCc1ccc2c(c1)cc(C)n2C	4	16	-1	4	2	-5
C=CCN1C(=O)[C@@H](CC(=O)N2CCN(C(=O)c3ccco3)CC2)[C@]2(C(=O)OCC)CCCCC/C=C/12	.	.	.	5	3	.
N#C/C(=C\C=C\c1ccccc1)c1nc(-c2ccc(Cl)cc2)cs1	-9	17	-7	3	-15	1
COc1ccc2[nH]c(=O)c(CN(C(=O)c3ccncc3)C(C)C)cc2c1	3	0	0	-5	-7	22
c1ccc(-c2csc(N3CCOCC3)n2)cc1	-2	19	-2	-7	-3	-3
c1ccc(CCn2nnc(-c3ccc(N4CCOCC4)cc3)n2)cc1	.	.	.	-9	2	.
CC1(C)OC(c2ccccc2)=C/C(=C/C=C2C(=O)c3ccccc3C2=O)O1	-13	60*	6	-13	4	5
CC(=O)Nc1sc2c(c1-c1nc3ccccc3s1)CNC2	.	.	.	5	0	.
CN(CCC#N)c1ccc(/C=C(\C#N)c2ccccn2)cc1	-3	16	1	4	31*	-15
CCCOc1ccc(/C(O)=C2/C(=O)C(=O)N(c3cc(C)on3)C2c2ccc(C(=O)OC)cc2)cc1 (centres undefined)	0	40*	-1	7	2	16
N/C(=N\OC(=O)Cc1cccs1)c1ccc(Cl)cc1	-6	57*	-17	-2	-1	-14
CC(C)CNS(=O)(=O)/C=C/c1cc2c(cc1CNC(=O)OC(C)(C)C)OCO2	.	.	.	3	-1	.
Cc1ccccc1CN1CCCCC(NC(=O)C2CCCCC2)C1=O (centres undefined)	.	.	.	-4	2	.
CCCCN1C(=O)/C(=C/C=C2\SCCN2C)SC1=S	-103	48*	1	-29	-14	-16
Nc1ccc2c(O)cc(S(=O)(=O)O)cc2c1	-6	11	-4	0	-32	.
COC(=O)[C@]12C[C@H](CC(=O)NCc3ccc(OC)c(OC)c3)C(=O)N(CCc3ccc(OC)c(OC)c3)C1=C[C@H](C(C)C)O[C@@H]2C1CC1	.	.	.	4	6	.
Cc1ccccc1NC(=S)NCc1ccc(Cl)cc1	-2	3	-3	0	8	9
CCOc1ccc(/C(O)=C2/C(=O)C(=O)N(c3cc(C)on3)C2c2ccc(C(=O)OC)cc2)cc1 (centres undefined)	-6	-27	5	-2	9	10
